The source made the active and inactive calls.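 How the source made its calls: active means KCNQ5 potassium channel activity raised or lowered at any tested dose, with a dose response curve obtained; inactive means no effect at any dose, or no curve obtained.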
target: Potassium voltage-gated channel subfamily KQT member 5 (Homo sapiens) (UniProt Q9NR82); test: KCNQ5 activity selectivity test – cell-based, thallium flux, selectivity assay for KCNQ2 activator project, dose response (AID 493046); settings: CHO-K1 transfected KCNQ5, FluxOR thallium flux fluorescence; series mostly up to 30 µM
Sequence (Q9NR82 whole entry, looked up): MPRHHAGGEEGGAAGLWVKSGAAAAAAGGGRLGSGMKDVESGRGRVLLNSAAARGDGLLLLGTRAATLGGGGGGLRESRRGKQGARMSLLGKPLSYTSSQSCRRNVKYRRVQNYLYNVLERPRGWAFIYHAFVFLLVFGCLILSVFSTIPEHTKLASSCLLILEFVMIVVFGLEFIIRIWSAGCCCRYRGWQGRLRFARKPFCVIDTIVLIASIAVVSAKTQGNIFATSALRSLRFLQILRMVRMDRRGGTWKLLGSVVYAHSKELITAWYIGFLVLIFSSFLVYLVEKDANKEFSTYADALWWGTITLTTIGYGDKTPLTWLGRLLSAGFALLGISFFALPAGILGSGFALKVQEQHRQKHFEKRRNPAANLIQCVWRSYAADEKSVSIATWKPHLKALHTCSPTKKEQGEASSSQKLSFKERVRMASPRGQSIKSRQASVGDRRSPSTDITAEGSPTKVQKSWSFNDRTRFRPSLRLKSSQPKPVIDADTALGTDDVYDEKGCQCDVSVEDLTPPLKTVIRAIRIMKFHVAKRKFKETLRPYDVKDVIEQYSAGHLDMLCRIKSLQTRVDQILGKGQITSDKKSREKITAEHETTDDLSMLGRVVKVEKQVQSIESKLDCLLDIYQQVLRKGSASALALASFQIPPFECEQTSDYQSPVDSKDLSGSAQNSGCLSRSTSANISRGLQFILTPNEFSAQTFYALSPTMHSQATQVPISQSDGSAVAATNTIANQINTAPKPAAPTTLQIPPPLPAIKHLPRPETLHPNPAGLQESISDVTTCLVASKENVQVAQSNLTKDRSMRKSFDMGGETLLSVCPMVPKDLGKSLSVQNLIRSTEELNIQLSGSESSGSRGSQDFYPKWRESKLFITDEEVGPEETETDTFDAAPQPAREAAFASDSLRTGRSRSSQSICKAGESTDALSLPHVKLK
Method in brief: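 Detection – FluxOR thallium flux fluorescence, kinetic read · Material – CHO-K1 cells transiently transfected with human KCNQ5 channel · Schedule – transfection 24 h before, dye 90 min, compound 20 min, room temperature · Probe or stimulus – potassium sulfate plus thallium sulfate depolarizing stimulus · Read-out basis – Peak-to-minimum fluorescence over baseline, percent change versus vehicle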

outcome, inactive:
Cc1cc(C)c(NC(=O)CC(C)(C)C)c(Cl)c1
CCCCC(=O)Nc1c(C)cc(C)cc1Cl
Cc1cccc(C)c1NC(=O)C1CC2CCC1C2 (stereo not given)
Cc1ccc(C)c(NC(=O)C2CC3CCC2C3)c1 (stereo not given)
Cc1cc(C)c(NC(=O)C2CC3CCC2C3)c(C)c1 (stereo not given)

— PubChem BioAssay AID493046 (Johns Hopkins Ion Channel Center, 2011)
